Measured values taken from ChEMBL document CHEMBL5715950, “Characterization of molecular and cellular functions of the cyclin-dependent kinase CDK9 using a novel specific inhibitor” (Br J Pharmacol, 2014).
The source made the active and inactive calls. The rule behind the calls is not given here.

Assays:
[1] = biological target: Cyclin-dependent kinase 9 (Homo sapiens) (UniProt P50750); test: Inhibition of CDK9 in human A549 cells assessed as downregulation of PLK2 mRNA expression at 1 to 10 uM incubated for 90 mins by RT-qPCR analysis relative to control; format: cell-based; conditions: dose 1-10 µM
[2] = Transcription level in human HCT-116 cells nuclear extract fused with Gal4-VP16 at 10 uM in presence of ATP by phosphorimaging analysis relative to control
[3] = Selectivity ratio of IC50 for inhibition of CDK9/Cyclin T1 (unknown origin) to IC50 for inhibition of CDK1/Cyclin B1 (unknown origin)
[4] = Transcription level in human HeLa cells nuclear extract fused with Gal4-VP16 at 10 uM in presence of ATP by phosphorimaging analysis relative to control
[5] = biological target: Cyclin-dependent kinase 9 (Homo sapiens) (UniProt P50750); test: Inhibition of CDK9 in human A549 cells assessed as downregulation of GAPDH mRNA expression at 1 to 10 uM incubated for 90 mins by RT-qPCR analysis relative to control; format: cell-based; conditions: dose 1-10 µM
[6] = biological target: Tyrosine-protein kinase ABL2 (Homo sapiens, UniProt P42684); test: Inhibition of ABL2 (unknown origin) assessed as residual activity at 10 uM incubated for 120 mins in presence of 33P-ATP by radiometric kinase assay relative to control
[7] = biological target: Cyclin-dependent kinase 9 (Homo sapiens) (UniProt P50750); test: Inhibition of CDK9 in human A549 cells assessed as downregulation of CCND1 mRNA expression at 1 to 10 uM incubated for 90 mins by RT-qPCR analysis relative to control; format: cell-based; conditions: dose 1-10 µM
[8] = tested on: p53HCT116; test: Induction of apoptosis in human p53HCT116 cells at 10 uM incubated for 24 hrs by Annexin V-FITC/PI staining based flow cytometric analysis; format: functional, cell-based
Outline: (§1)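 Cells grown at 37°C, 5% CO2 (A549, HeLa, MCF7 in DMEM high glucose; HCT116 in McCoy's 5A; THP1 and primary AML M4 apheresis blasts in RPMI1640), exposed to inhibitor or DMSO for 24 h. Apoptotic fraction by flow cytometry after annexin V-fluorescein/propidium iodide double staining. Means ± SD of three biological replicates; AML blasts from one patient, three technical replicates. Student's t-test versus DMSO/untreated.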

[9] = biological target: Cyclin-dependent kinase 9 (Homo sapiens) (UniProt P50750); test: Inhibition of CDK9 in human A549 cells assessed as downregulation of p21 mRNA expression at 2 to 6 uM incubated for 90 mins by RT-qPCR analysis relative to control; format: cell-based; conditions: dose 2-6 µM
[10] = Selectivity ratio of IC50 for inhibition of CDK9/Cyclin T1 (unknown origin) to IC50 for inhibition of CDK7/Cyclin H/MAT1 (unknown origin)
[11] = tested on: HEK-293T; test: Inhibition of transcription in human HEK293T cells nuclear extract fused with Gal4-VP16 at 10 uM in presence of ATP and MgCl2 by phosphorimaging analysis; format: functional, subcellular; conditions: Nucleus
Outline: (§2)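 In vitro transcription from the adenovirus core promoter (Gal-ML, 380 bp G-free cassette), soluble or bead-immobilised template, using HEK293T nuclear extract supplemented with recombinant Gal4-VP16. ATP 60 μM (low), 100 μM, or 500 μM (high); magnesium varied in one series. Transcripts quantified by phosphorimaging.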

[12] = biological target: Cyclin-dependent kinase 9 (Homo sapiens) (UniProt P50750); test: Inhibition of CDK9 in human A549 cells assessed as downregulation of RPL3 mRNA expression at 1 to 10 uM incubated for 90 mins by RT-qPCR analysis relative to control; format: cell-based; conditions: dose 1-10 µM
[13] = Displacement of kinase tracer 236 from CDK2/Cyclin A (unknown origin) assessed as dissociation constant incubated for 1 hr by LanthScreen Eu kinase binding assay; parameters: species or system Homo sapiens
[14] = biological target: T1, Mitogen-activated protein kinase kinase kinase kinase 4 (Homo sapiens, UniProt O95819); test: Inhibition of MAP4K4 (unknown origin) assessed as residual activity at 10 uM incubated for 120 mins in presence of 33P-ATP by radiometric kinase assay relative to control
Target sequence in this assay (O95819 2-1239 limits assumed): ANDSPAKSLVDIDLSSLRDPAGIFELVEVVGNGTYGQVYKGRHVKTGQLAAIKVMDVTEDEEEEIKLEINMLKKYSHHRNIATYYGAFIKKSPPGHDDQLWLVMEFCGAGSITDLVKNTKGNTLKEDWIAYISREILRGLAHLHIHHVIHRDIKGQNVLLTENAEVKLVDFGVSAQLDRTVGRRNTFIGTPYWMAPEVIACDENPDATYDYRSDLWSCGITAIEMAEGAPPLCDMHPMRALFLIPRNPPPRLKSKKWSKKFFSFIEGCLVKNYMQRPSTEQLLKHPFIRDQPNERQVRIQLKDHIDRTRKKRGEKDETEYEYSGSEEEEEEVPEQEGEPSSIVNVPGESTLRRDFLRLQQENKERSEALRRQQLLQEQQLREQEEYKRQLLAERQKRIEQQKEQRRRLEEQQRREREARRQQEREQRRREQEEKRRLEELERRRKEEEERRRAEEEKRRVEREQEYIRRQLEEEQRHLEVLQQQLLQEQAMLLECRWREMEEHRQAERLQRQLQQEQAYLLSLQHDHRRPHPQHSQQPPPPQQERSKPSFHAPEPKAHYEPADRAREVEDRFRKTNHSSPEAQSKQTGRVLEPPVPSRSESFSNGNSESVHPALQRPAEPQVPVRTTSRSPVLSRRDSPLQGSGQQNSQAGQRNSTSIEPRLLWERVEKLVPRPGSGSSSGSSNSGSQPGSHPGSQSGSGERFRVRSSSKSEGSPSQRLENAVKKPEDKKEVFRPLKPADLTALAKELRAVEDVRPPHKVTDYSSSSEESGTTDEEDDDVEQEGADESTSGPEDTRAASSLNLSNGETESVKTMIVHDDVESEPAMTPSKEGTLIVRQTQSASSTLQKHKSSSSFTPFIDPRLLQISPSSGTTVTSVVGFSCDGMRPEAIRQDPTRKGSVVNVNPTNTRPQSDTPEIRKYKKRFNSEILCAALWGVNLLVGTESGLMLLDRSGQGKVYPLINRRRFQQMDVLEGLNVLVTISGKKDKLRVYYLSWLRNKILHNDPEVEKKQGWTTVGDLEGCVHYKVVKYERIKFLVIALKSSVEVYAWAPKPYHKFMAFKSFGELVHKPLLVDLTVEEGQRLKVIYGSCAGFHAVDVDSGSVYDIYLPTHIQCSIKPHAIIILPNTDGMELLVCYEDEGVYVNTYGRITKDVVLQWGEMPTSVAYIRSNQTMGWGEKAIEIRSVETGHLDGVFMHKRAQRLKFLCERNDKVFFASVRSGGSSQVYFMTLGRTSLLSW

[15] = biological target: Cyclin-dependent kinase 1/cyclin B1 (Homo sapiens, UniProt P06493); test: Inhibition of CDK1/Cyclin B1 (unknown origin) using ULight MBP peptide as substrate in presence of ATP incubated for 1 hr by FRET based LANCE Ultra KinaSelect screen assay; format: protein-complex assay
Outline: (§3)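 Time-resolved FRET kinase assay with purified CDK-cyclin pairs. ULight MBP peptide substrate was 50 nM final. Buffer was 50 mM HEPES-KOH pH 7.5, 10 mM MgCl2, 1 mM EGTA and 2 mM DTT, with ATP at each kinase's KM (CDK2-cyclin A 3 μM). Reactions ran 1 h at room temperature, then 2 nM Eu-labelled anti-phospho antibody was added for detection. IC50 given as mean ± SD.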

[16] = biological target: T1, Mitogen-activated protein kinase kinase kinase kinase 4; test: Inhibition of MAP4K4 (unknown origin) incubated for 120 mins in presence of 33P-ATP by radiometric kinase assay
[17] = Transcription level in human HEK293T cells nuclear extract fused with Gal4-VP16 at 10 uM in presence of ATP by phosphorimaging analysis relative to control; conditions: HEK-293T
[18] = tested on: THP-1; test: Induction of apoptosis in human THP-1 cells at 10 uM incubated for 24 hrs by Annexin V-FITC/PI staining based flow cytometric analysis relative to control; format: functional; outline: as §1
[19] = Inhibition of CDK2/Cyclin A (unknown origin) using ULight MBP peptide as substrate in presence of ATP incubated for 1 hr by FRET based LANCE Ultra KinaSelect screen assay; parameters: species or system Homo sapiens; outline: as §3
[20] = biological target: Calcium/calmodulin-dependent protein kinase type IV (Homo sapiens, UniProt Q16566); test: Inhibition of CAMK4 (unknown origin) incubated for 120 mins in presence of 33P-ATP by radiometric kinase assay
[21] = Inhibition of transcription in human HEK293T cells nuclear extract fused with Gal4-VP16 at 4 uM in presence of ATP by phosphorimaging analysis; format: functional; conditions: HEK-293T; outline: as §2
[22] = tested on: A549; test: Induction of apoptosis in human A549 cells at 15 uM incubated for 24 hrs by Annexin V-FITC/PI staining based flow cytometric analysis; format: functional, cell-based; outline: as §1
[23] = biological target: Cyclin-dependent kinase 9 (Homo sapiens) (UniProt P50750); test: Inhibition of CDK9 in human THP-1 cells assessed as downregulation of MED1 mRNA expression by RT-qPCR analysis; format: cell-based
[24] = tested on: MCF7; test: Induction of apoptosis in human MCF7 cells at 10 uM incubated for 24 hrs by Annexin V-FITC/PI staining based flow cytometric analysis; format: functional, cell-based; outline: as §1
[25] = tested on: HeLa; test: Induction of apoptosis in human HeLa cells at > 2 uM incubated for 24 hrs by Annexin V-FITC/PI staining based flow cytometric analysis; format: functional, cell-based; outline: as §1
[26] = biological target: Cyclin-dependent kinase 9 (Homo sapiens) (UniProt P50750); test: Inhibition of CDK9 in human A549 cells assessed as downregulation of MYC mRNA expression at 2 to 6 uM incubated for 90 mins by RT-qPCR analysis relative to control; format: cell-based; conditions: dose 2-6 µM
[27] = biological target: Cyclin-dependent kinase 9 (Homo sapiens) (UniProt P50750); test: Inhibition of CDK9 in human A549 cells assessed as downregulation of RPL3 mRNA expression at 2 to 6 uM incubated for 90 mins by RT-qPCR analysis relative to control; format: cell-based; conditions: dose 2-6 µM

Chain of Cyclin-dependent kinase 9 (Homo sapiens) (P50750 whole entry, the tested form may be a part): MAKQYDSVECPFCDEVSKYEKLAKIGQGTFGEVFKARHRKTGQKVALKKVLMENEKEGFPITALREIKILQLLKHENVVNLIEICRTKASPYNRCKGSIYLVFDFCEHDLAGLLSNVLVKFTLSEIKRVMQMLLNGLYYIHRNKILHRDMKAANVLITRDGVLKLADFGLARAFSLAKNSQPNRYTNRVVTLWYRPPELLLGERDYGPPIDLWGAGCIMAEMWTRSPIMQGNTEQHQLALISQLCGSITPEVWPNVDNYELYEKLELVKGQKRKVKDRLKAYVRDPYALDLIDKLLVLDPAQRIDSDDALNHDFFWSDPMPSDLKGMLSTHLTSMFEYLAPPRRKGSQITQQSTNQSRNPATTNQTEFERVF
Chain of Tyrosine-protein kinase ABL2 (P42684 whole entry): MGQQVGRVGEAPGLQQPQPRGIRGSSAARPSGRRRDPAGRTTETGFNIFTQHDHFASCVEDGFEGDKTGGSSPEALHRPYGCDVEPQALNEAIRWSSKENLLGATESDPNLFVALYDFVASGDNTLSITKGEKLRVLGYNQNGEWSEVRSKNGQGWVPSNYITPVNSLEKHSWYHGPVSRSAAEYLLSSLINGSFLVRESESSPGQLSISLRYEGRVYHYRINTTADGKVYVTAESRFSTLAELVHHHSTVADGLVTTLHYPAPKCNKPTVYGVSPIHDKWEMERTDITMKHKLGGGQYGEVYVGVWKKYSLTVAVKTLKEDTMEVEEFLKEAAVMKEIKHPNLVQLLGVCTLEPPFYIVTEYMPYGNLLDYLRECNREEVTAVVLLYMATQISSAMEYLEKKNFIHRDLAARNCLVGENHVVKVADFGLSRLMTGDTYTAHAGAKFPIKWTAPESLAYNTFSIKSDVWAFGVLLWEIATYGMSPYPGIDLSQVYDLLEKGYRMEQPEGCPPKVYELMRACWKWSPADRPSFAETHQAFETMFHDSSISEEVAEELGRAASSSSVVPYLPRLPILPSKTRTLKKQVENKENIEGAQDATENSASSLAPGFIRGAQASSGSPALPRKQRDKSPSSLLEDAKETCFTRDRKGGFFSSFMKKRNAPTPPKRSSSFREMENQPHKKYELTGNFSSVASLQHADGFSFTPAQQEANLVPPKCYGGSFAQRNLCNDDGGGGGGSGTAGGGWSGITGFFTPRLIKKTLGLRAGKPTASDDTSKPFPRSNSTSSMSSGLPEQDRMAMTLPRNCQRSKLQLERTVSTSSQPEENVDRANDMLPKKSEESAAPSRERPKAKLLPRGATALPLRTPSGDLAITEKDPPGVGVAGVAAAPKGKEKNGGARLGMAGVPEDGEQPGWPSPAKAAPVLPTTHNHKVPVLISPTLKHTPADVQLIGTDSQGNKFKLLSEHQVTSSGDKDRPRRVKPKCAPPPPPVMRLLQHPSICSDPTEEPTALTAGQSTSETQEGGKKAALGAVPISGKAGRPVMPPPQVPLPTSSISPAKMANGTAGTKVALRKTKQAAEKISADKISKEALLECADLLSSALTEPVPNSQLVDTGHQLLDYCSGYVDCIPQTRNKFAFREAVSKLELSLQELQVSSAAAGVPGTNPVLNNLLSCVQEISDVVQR
Chain of Calcium/calmodulin-dependent protein kinase type IV (Q16566 whole entry, the tested form may be a part): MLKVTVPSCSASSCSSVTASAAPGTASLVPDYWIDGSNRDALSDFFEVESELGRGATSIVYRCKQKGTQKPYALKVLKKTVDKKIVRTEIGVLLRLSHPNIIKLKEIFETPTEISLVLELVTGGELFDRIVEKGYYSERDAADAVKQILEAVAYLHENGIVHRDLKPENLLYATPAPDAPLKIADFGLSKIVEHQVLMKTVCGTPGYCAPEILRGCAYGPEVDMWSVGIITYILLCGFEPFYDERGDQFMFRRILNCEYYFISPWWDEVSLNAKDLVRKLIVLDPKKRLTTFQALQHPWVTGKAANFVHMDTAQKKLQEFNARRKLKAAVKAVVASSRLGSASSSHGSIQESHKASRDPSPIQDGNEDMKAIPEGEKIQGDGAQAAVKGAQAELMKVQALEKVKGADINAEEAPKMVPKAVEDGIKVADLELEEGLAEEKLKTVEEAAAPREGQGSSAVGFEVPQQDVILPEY
Chain of Cyclin-dependent kinase 1/cyclin B1 (P06493 whole entry): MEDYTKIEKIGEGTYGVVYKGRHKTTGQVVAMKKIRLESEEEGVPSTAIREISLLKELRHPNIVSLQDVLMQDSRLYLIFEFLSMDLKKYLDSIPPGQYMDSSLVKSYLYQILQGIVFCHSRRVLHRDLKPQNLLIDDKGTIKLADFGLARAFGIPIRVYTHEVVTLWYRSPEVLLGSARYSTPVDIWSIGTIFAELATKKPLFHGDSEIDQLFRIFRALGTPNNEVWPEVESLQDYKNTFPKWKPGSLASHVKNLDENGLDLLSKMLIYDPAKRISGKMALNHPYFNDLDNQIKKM
Chain of Cyclin-dependent kinase 1/cyclin B1 (P14635 whole entry, further chain): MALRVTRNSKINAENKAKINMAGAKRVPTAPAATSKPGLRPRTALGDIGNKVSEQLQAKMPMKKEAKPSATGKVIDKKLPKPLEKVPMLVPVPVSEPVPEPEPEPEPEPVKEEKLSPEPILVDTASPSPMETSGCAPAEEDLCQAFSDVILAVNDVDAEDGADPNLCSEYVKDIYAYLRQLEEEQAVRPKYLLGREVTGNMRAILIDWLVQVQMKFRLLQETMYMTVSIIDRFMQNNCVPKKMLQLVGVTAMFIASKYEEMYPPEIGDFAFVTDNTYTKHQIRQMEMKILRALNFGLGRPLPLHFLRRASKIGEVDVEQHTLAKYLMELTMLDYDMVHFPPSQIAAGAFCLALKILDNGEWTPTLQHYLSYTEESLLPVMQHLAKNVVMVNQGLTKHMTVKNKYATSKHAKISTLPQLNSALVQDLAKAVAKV

## COc1ccccc1-c1cc(Nc2cccc(NS(C)(=O)=O)c2)ncn1
[1]
  inhibition: 50%
[2]
  level, % of control at 10 µM: 20%
[3]
  Ratio IC50: 125
[4]
  level, % of control at 10 µM: 20%
[5]
  inhibition: 50%
[6]
  Activity: 27%
[7]
  inhibition: 50%
[8]
  Activity: Active
[9]
  inhibition: 50%
[10]
  Ratio IC50: > 227
[11]
  inhibition: inactive
[12]
  inhibition: 50%
[13]
  Kd: 1.01 µM
[14]
  Activity: 17.5%
[15]
  IC50: 5.51 µM
[16]
  IC50: 0.82 µM
[17]
  level, % of control at 10 µM: 20%
[18]
  Activity: 45%
[19]
  IC50: 2.44 µM
[20]
  IC50: > 20 µM
[21]
  inhibition at 4 µM: 50%
[22]
  Activity: Active
[23]
  inhibition: Active
[24]
  Activity: Active
[25]
  Activity: Active
[26]
  inhibition: 50%
[27]
  inhibition: 50%
